Source: ChEMBL document CHEMBL2424622, “Development of amino-pyrimidine inhibitors of c-Jun N-terminal kinase (JNK): kinase profiling guided optimization of a 1,2,3-benzotriazole lead” (Bioorg Med Chem Lett, 2013)

What was measured:
[1] = target: T1, Tyrosine-protein kinase Tec (Homo sapiens) (UniProt P42680); assay: Competitive binding affinity to TEC (unknown origin) at 10 uM in presence of ATP relative to control
T1 sequence (whole entry): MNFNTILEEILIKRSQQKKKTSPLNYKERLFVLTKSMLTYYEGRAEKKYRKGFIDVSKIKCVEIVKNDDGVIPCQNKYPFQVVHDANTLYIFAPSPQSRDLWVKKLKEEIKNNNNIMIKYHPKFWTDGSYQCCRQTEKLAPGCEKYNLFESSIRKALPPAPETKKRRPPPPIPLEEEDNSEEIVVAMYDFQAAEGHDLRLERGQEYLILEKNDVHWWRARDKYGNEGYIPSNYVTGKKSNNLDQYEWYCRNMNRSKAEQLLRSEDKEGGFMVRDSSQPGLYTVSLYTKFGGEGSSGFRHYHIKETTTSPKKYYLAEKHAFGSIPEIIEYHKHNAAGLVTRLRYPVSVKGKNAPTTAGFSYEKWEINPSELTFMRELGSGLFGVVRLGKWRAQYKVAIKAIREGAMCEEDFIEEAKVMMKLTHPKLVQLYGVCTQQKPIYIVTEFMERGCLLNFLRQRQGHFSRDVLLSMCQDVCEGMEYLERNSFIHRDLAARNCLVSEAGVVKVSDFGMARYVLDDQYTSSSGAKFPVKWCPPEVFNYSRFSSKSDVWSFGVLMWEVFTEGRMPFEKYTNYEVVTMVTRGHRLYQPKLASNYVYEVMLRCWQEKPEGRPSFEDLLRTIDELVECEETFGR

[2] = target: Activin receptor type-1-like (Homo sapiens) (UniProt P37023); assay: Competitive binding affinity to ACVRL1 (unknown origin) at 10 uM in presence of ATP relative to control
Sequence of Activin receptor type-1-like (Homo sapiens) (P37023 whole entry): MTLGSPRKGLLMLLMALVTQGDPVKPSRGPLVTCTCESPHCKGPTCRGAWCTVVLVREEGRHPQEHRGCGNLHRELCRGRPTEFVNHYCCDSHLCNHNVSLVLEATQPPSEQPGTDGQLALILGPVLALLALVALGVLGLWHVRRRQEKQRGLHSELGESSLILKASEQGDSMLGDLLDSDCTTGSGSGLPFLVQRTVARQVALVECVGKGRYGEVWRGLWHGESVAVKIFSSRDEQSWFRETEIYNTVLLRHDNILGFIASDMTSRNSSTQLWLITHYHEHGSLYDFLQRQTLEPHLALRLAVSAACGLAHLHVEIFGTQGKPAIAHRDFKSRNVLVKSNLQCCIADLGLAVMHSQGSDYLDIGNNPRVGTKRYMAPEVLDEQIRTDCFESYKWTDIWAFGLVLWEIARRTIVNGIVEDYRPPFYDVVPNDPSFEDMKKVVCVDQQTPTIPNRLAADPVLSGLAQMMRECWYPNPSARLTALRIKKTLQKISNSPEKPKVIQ

[3] = target: T2, TGF-beta receptor type-1 (Homo sapiens) (UniProt P36897); assay: Competitive binding affinity to TGFBR1 (unknown origin) at 10 uM in presence of ATP relative to control
T2 sequence (whole entry): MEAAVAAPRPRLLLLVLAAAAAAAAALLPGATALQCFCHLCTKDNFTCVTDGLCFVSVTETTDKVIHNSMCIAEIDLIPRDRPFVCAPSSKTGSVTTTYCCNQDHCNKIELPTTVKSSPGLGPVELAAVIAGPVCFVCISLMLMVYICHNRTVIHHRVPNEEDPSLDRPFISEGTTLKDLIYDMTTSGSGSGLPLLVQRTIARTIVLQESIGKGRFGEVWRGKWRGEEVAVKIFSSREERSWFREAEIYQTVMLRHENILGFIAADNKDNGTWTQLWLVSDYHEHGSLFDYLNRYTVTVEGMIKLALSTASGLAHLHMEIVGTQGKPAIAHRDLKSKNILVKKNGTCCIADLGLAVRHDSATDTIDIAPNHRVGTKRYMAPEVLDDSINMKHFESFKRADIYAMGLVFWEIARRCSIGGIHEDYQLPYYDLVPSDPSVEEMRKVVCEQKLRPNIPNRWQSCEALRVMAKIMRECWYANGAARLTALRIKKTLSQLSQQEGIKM

[4] = target: T3, Serine/threonine-protein kinase Chk1 (Homo sapiens) (UniProt O14757); assay: Competitive binding affinity to CHEK1 (unknown origin) at 10 uM in presence of ATP relative to control
T3 sequence (whole entry): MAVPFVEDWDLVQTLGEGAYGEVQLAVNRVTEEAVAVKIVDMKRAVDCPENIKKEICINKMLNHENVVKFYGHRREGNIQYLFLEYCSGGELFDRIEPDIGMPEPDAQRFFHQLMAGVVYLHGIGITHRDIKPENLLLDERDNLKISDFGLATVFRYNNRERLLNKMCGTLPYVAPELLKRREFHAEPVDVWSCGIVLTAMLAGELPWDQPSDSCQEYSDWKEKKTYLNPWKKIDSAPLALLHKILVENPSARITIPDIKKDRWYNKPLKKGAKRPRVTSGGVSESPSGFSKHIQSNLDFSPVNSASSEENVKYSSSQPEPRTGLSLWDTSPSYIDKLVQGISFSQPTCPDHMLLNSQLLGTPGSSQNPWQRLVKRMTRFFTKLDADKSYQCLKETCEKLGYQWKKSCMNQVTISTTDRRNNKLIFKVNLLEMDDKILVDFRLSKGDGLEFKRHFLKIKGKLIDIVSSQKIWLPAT

[5] = target: T4, Ephrin type-B receptor 3 (Homo sapiens) (UniProt P54753); assay: Competitive binding affinity to EPHB3 (unknown origin) at 10 uM in presence of ATP relative to control
T4 sequence (whole entry): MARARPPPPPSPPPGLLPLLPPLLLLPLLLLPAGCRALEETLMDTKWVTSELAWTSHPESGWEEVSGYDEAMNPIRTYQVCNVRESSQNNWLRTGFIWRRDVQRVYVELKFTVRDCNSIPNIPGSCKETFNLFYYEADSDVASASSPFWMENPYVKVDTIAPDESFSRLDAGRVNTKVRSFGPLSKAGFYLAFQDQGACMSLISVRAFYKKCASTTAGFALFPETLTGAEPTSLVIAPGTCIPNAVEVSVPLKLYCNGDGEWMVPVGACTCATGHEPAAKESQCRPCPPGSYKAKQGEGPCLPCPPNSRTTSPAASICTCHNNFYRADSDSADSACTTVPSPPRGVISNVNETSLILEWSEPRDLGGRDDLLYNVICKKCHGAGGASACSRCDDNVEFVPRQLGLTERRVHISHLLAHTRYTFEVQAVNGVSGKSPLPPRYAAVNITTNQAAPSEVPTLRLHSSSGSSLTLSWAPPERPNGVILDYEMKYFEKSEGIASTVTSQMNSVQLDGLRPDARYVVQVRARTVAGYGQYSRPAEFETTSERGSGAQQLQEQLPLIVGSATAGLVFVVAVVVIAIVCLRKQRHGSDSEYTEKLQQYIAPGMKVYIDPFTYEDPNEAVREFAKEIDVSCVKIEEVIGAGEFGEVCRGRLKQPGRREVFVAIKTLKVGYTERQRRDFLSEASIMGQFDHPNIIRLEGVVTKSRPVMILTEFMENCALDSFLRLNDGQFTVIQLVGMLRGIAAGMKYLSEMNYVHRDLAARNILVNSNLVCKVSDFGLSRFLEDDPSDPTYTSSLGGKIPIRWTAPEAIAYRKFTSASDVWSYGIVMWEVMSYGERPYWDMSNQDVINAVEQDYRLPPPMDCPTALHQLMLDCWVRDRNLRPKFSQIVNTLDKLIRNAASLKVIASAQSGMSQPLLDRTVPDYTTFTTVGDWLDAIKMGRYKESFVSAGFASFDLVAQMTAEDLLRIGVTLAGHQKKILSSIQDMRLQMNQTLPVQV
Outline: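 In vitro ATP-site competition binding assay, part of profiling against a diverse panel of 128 kinases. Each compound was tested at a single concentration of 10 µM. Kinome selectivity was summarized as S15 selectivity scores.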

[6] = target: Mitogen-activated protein kinase 7 (Homo sapiens, UniProt Q13164); assay: Competitive binding affinity to ERK5 (unknown origin) at 10 uM in presence of ATP relative to control
Sequence of Mitogen-activated protein kinase 7 (Q13164 2-816 limits assumed): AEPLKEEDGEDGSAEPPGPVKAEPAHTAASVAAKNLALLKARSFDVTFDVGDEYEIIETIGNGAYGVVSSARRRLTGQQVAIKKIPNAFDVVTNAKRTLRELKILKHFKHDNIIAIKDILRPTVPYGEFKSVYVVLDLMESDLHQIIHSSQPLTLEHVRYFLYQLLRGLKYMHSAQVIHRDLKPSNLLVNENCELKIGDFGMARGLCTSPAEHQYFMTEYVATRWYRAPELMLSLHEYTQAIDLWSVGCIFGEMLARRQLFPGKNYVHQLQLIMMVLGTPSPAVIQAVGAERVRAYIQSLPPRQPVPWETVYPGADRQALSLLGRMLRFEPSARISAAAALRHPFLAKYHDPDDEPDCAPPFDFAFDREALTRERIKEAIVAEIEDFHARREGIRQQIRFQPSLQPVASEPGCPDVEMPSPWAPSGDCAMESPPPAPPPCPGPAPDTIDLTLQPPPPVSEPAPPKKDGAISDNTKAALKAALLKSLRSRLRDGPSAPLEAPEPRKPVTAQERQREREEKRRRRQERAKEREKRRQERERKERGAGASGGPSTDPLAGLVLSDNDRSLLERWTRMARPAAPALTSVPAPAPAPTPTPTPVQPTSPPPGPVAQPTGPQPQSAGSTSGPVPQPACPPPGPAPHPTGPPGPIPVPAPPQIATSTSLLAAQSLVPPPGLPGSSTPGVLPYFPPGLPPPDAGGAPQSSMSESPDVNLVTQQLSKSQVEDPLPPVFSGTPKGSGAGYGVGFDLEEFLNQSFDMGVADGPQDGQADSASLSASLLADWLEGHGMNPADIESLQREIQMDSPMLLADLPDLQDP

Row | Structure (SMILES) | inhibition [1] | inhibition [2] | inhibition [3] | inhibition [4] | inhibition [5] | inhibition [6]
1 | CS(=O)(=O)CCCOc1cccc2c1ccn2-c1ccnc(N[C@H]2CC[C@H](C(=O)N3CCC(O)CC3)CC2)n1 |  |  |  |  |  | > 85%
2 | O[C@H]1CC[C@H](Nc2nccc(-c3n[nH]c4ccccc34)n2)CC1 |  | < 50% | < 50% |  | < 50% | 
3 | O[C@H]1CC[C@H](Nc2nccc(-n3nnc4ccccc43)n2)CC1 | < 50% | < 50% | < 50% | < 50% | < 50% | 100%

Second part, the compound after the results:

Row | inhibition [1] | inhibition [2] | inhibition [3] | inhibition [4] | inhibition [5] | inhibition [6] | Structure (SMILES)
4 | < 50% | < 50% | < 50% | < 50% | < 50% | 79% | O[C@H]1CC[C@H](Nc2nccc(-n3ncc4ccccc43)n2)CC1
5 | < 50% | < 50% | < 50% | < 50% | < 50% | < 50% | O[C@H]1CC[C@H](Nc2nccc(-n3ccc4ccccc43)n2)CC1
